Laboratory results from ChEMBL document CHEMBL1145016, “Synthesis and antitumor activity of conjugates of muramyldipeptide or normuramyldipeptide with hydroxyacridine/acridone derivatives” (J Med Chem, 2003).
The source made the active and inactive calls.

How the values were obtained:
[1] = system: SF-268; test: Tested for cytotoxicity of compound against SF-268 (CNS) cell line; IA means inactive.; assay type: functional, cell-based; details: Homo sapiens
[2] = system: MCF7; test: Tested for cytotoxicity of compound against MCF-7 (breast) cell line; IA means inactive.; assay type: functional, cell-based; details: Homo sapiens
[3] = system: NCI-H460; test: Tested for cytotoxicity of compound against NCI-H460 (lung)cell line; IA means inactive.; assay type: functional, cell-based; details: Homo sapiens
[4] = system: Mus musculus; test: Evaluated in vivo for toxic deaths of mice at 3.35 mg/kg for 7 days by intraperitoneal treatment on SK-MEL-28 melanoma cell line; details: ip, 168 h
[5] = system: Mus musculus; test: Evaluated in vivo for toxic deaths of mice at 8.40 mg/kg for 8 days by intraperitoneal treatment on UACC-62 melanoma cell line; details: ip, 8.4 mg/kg, 192 h
[6] = system: Mus musculus; test: Evaluated in vivo for percent growth delay in mice at 3.35 mg/kg for 10 days by intraperitoneal treatment on NCI-H522 non-small cell lung cell line
[7] = system: Mus musculus; test: Evaluated in vivo for percent of tumor weight in treated/control of mice at 5.60 mg/kg for 8 days by intraperitoneal treatment on COLO 205 colon cell line; details: dose 5.6 mg/kg
[8] = Evaluated in vivo for subcutaneous score in hallow fiber assay; assay type: functional
Procedure, shortened: (§1)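 NCI hollow fiber preliminary in vivo assay; scores recorded separately for intraperitoneal (ip) and subcutaneous (sc) fiber implantation sites, with an activity criterion applied (Y/N). Procedure detailed in prior work.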

[9] = system: Mus musculus; test: Evaluated in vivo for toxic deaths of mice at 3.35 mg/kg for 10 days by intraperitoneal treatment on NCI-H522 non-small cell lung cell line; details: ip, 240 h
[10] = Evaluated in vivo for intraperitoneal score in hallow fiber assay; assay type: functional; procedure, shortened: as §1
[11] = system: Mus musculus; test: Evaluated in vivo for percent growth delay in mice at 5.60 mg/kg for 7 days by intraperitoneal treatment on AS283 lymphoma cell line; assay type: functional; details: dose 5.6 mg/kg
[12] = system: Mus musculus; test: Evaluated in vivo for percent of tumor weight in treated/control of mice at 5.60 mg/kg by intraperitoneal treatment; details: dose 5.6 mg/kg
[13] = system: Mus musculus; test: Evaluated in vivo for percent growth delay in mice at 5.60 mg/kg for 11 days by intraperitoneal treatment on A498 renal cell line; details: dose 5.6 mg/kg
[14] = system: Mus musculus; test: Evaluated in vivo for percent of tumor weight in treated/control of mice 5.60 at mg/kg for 11 days by intraperitoneal treatment on A498 renal cell line
[15] = system: Mus musculus; test: Evaluated in vivo for percent treated/control of mice at 3.35 mg/kg for 10 days by intraperitoneal treatment on NCI-H522 non-small cell lung cell line
[16] = Evaluated in vivo for intraperitoneal + subcutaneous score in hallow fiber assay; assay type: functional; procedure, shortened: as §1
[17] = system: Mus musculus; test: Evaluated in vivo for percent of tumor weight in treated/control of mice at 3.35 mg/kg for 7 days by intraperitoneal treatment on SK-MEL-28 melanoma cell line
[18] = system: Mus musculus; test: Evaluated in vivo for percent growth delay in mice at 3.35 mg/kg for 7 days by intraperitoneal treatment on SK-MEL-28 melanoma cell line
[19] = system: Mus musculus; test: Evaluated in vivo for percent growth delay in mice at 5.60 mg/kg for 8 days by intraperitoneal treatment on COLO 205 colon cell line; details: dose 5.6 mg/kg
[20] = system: Mus musculus; test: Evaluated in vivo for percent of tumor weight in treated/control of mice at 8.40 mg/kg for 8 days by intraperitoneal treatment on UACC-62 melanoma cell line; details: dose 8.4 mg/kg
[21] = system: Mus musculus; test: Evaluated in vivo for toxic deaths of mice at 5.60 mg/kg for 5 days by intraperitoneal treatment on HCT-15 colon cell line; assay type: toxicity, organism-based; parameters: dose 5.6 mg/kg, route intraperitoneal; details: ip, 5.6 mg/kg, 120 h
Procedure, shortened: (§2)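 Nude mice carrying subcutaneous human tumor xenografts, tested at NCI Bethesda; compound given on the stated schedule, intraperitoneally (IP) or intravenously (IV). Three dose levels were tested, and the table reports only the optimal one. Toxic deaths are scored per treatment group alongside tumor weight end points.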

[22] = Tested for cytotoxicity (lethal concentration) of compound, activity expressed as MID log LC50; assay type: functional
Procedure, shortened: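 MID is the calculated mean of LC50 concentrations (M) across the cell line panel, where LC50 is the half-lethal concentration. It is reported as a log value.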

[23] = system: Mus musculus; test: Evaluated in vivo for toxic deaths of mice at 5.60 mg/kg for 12 days by intraperitoneal treatment on COLO 205 colon cell line; assay type: toxicity, organism-based; parameters: dose 5.6 mg/kg, route intraperitoneal; details: ip, 5.6 mg/kg, 288 h; procedure, shortened: as §2
[24] = system: Mus musculus; test: Evaluated in vivo for percent growth delay in mice at 8.40 mg/kg for 8 days by intraperitoneal treatment on UACC-62 melanoma cell line; details: dose 8.4 mg/kg
[25] = system: Mus musculus; test: Evaluated in vivo for toxic deaths of mice at 5.60 mg/kg for 24 (38) days by intraperitoneal treatment on MDA-MB-435 breast […] cell line; assay type: toxicity, organism-based; parameters: dose 5.6 mg/kg, route intraperitoneal; details: ip, 5.6 mg/kg; procedure, shortened: as §2
[26] = system: Mus musculus; test: Evaluated in vivo for percent growth delay in mice at 5.60 mg/kg for 15 days by intraperitoneal treatment on UACC-257 melanoma cell line; details: dose 5.6 mg/kg

CC(=O)N[C@@H]1[C@H](OCc2ccccc2)OC(CO)C(O)[C@H]1OC(C)C(=O)N[C@@H](C(=O)N[C@H](CCC(=O)OCCCNC(=O)c1cccc2cc3ccccc3nc12)C(N)=O)C(C)C (stereo partly drawn)
IA [1]: inactive
IA [2]: inactive
IA [3]: inactive

CC(=O)N[C@@H]1[C@H](OCc2ccccc2)OC(CO)C(O)[C@H]1OCC(=O)N[C@H](C)C(=O)N[C@H](CCC(=O)OCCNC(=O)c1cccc2cc3ccccc3nc12)C(N)=O (stereo partly drawn)
IA [1]: inactive
IA [2]: inactive
IA [3]: inactive

CC(=O)N[C@@H]1[C@H](OCc2ccccc2)OC(CO)C(O)[C@H]1OCC(=O)N[C@H](C)C(=O)N[C@H](CCC(=O)OCCNC(=O)c1cccc2c(=O)c3ccccc3[nH]c12)C(N)=O (stereo partly drawn)
IA [1]: inactive
IA [2]: inactive
IA [3]: inactive

CC(=O)N[C@@H]1[C@H](OCc2ccccc2)OC(CO)C(O)[C@H]1OC(C)C(=O)N[C@H](C)C(=O)N[C@H](CCC(=O)OCCCNc1c2ccccc2nc2cccc([N+](=O)[O-])c12)C(N)=O (stereo partly drawn)
Toxic deaths [4]: 0
Toxic deaths [5]: 0
Growth delay (T-C/C) [6]: 1%
Tumor weight [7]: 65%
Score [8]: 2
Toxic deaths [9]: 1
Score [10]: 2
Growth delay (T-C/C) [11]: 16%
Tumor weight [12]: 60%
Growth delay (T-C/C) [13]: 3%
Tumor weight [14]: 68%
Tumor weight [15]: 89%
Score [16]: 4
Tumor weight [17]: 105%
Growth delay (T-C/C) [18]: -3%
Growth delay (T-C/C) [19]: -7%
Tumor weight [20]: 1%
Toxic deaths [21]: 2
MID log LC50 [22]: 5.78 M
Toxic deaths [23]: 1
Growth delay (T-C/C) [24]: 107%
Toxic deaths [25]: 1
Growth delay (T-C/C) [26]: 1%

O=[N+]([O-])c1cccc2nc3ccccc3c(NCCO)c12
MID log LC50 [22]: 5.9 M
